Source: ChEMBL document CHEMBL4364256, “Design, synthesis and biological evaluation of antimicrobial diarylimine and -amine compounds targeting the interaction between the bacterial NusB and NusE proteins” (Eur J Med Chem, 2019)
≈ marks a conversion by molar mass, not a printed value.

Experiments:
Staphylococcus aureus [1] = assay: Antimicrobial activity against Staphylococcus aureus ATCC BAA43 incubated for 20 hrs by microdilution method; type: functional
Procedure, shortened: (§1)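 MIC determined by microdilution following Clinical & Laboratory Standards Institute (CLSI) guidelines, read in µg/mL, against a panel of hospital- and community-acquired MRSA strains.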

Enterococcus faecium = assay: Antimicrobial activity against Enterococcus faecium ATCC 19433 incubated for 20 hrs by microdilution method; type: functional
Procedure, shortened: (§2)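 Broth microdilution MIC testing done following CLSI guidelines.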

Streptococcus pneumoniae = assay: Antimicrobial activity against Streptococcus pneumoniae ATCC 49619 incubated for 20 hrs by microdilution method; type: functional; procedure, shortened: as §2
Acinetobacter baumannii = assay: Antimicrobial activity against Acinetobacter baumannii ATCC 19606 incubated for 20 hrs by microdilution method; type: functional; procedure, shortened: as §2
Pseudomonas aeruginosa = assay: Antimicrobial activity against Pseudomonas aeruginosa ATCC 27853 incubated for 20 hrs by microdilution method; type: functional; procedure, shortened: as §2
[2] = test system: Enterococcus casseliflavus; assay: Antimicrobial activity against Enterococcus casseliflavus ATCC 25788 incubated for 20 hrs by microdilution method; type: functional; procedure, shortened: as §2
[3] = test system: Staphylococcus epidermidis; assay: Antimicrobial activity against Staphylococcus epidermidis ATCC 12228 incubated for 20 hrs by microdilution method; type: functional; procedure, shortened: as §2
[4] = test system: Staphylococcus saprophyticus subsp. saprophyticus; assay: (§3) Antimicrobial activity against Staphylococcus saprophyticus ATCC 15305 incubated for 20 hrs by microdilution method; type: functional; procedure, shortened: as §2
Streptococcus pyogenes = assay: Antimicrobial activity against Streptococcus pyogenes ATCC 19615 incubated for 20 hrs by microdilution method; type: functional; procedure, shortened: as §2
Streptococcus agalactiae = assay: Antimicrobial activity against Streptococcus agalactiae ATCC 12386 incubated for 20 hrs by microdilution method; type: functional; procedure, shortened: as §2
Staphylococcus aureus [5] = assay: Antimicrobial activity against Staphylococcus aureus ST239 incubated for 20 hrs by microdilution method; type: functional; procedure, shortened: as §1
Staphylococcus aureus [6] = assay: Antimicrobial activity against Staphylococcus aureus ATCC BAA44 incubated for 20 hrs by microdilution method; type: functional; procedure, shortened: as §1
Staphylococcus aureus [7] = assay: Antimicrobial activity against Staphylococcus aureus HA W231 ST45 incubated for 20 hrs by microdilution method; type: functional; procedure, shortened: as §1
Staphylococcus aureus [8] = assay: Antimicrobial activity against CA-methicillin-resistant Staphylococcus aureus W47 ST30 incubated for 20 hrs by microdilution method; type: functional; procedure, shortened: as §1
Staphylococcus aureus [9] = assay: Antimicrobial activity against Staphylococcus aureus ST22 11B086169 incubated for 20 hrs by microdilution method; type: functional; procedure, shortened: as §1
Staphylococcus aureus [10] = assay: Antimicrobial activity against CA-methicillin-resistant Staphylococcus aureus W4 ST338 incubated for 20 hrs by microdilution method; type: functional; procedure, shortened: as §1
Staphylococcus aureus [11] = assay: Antimicrobial activity against Staphylococcus aureus HA W235 ST5 incubated for 20 hrs by microdilution method; type: functional; procedure, shortened: as §1
Bacillus subtilis = assay: Inhibition of N-terminal LgBiT-fused Bacillus subtilis NusB expressed in Escherichia coli BL21(DE3)pLysS interaction with C- terminal SmBiT-fused Bacillus subtilis NusE expressed in Escherichia coli BL21(DE3)pLysS at 100 uM preincubated for 10 mins followed by NusE addition and measured after 10 mins by nano-glo luciferase assay relative to control
Procedure, shortened: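 NusB and NusE were mixed 1:1 at 1 µM in PBS, with compound at 100 µM. The read-out was percent inhibition of the NusB-NusE interaction.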

[12] = as §3; type: functional, Staphylococcus saprophyticus subsp. saprophyticus; settings: ATCC 15305, 20 h; procedure, shortened: as §2
Staphylococcus aureus [13] = assay: Antimicrobial activity against CA-methicillin-resistant Staphylococcus aureus W45 ST59 incubated for 20 hrs by microdilution method; settings: W45 ST59, 20 h
Staphylococcus aureus [14] = assay: Antimicrobial activity against CA-methicillin-resistant Staphylococcus aureus W46 ST59 incubated for 20 hrs by microdilution method; settings: W46 ST59, 20 h
Staphylococcus aureus [15] = assay: Antimicrobial activity against Staphylococcus aureus USA300/ST8 incubated for 20 hrs by microdilution method; settings: USA300 ST8, 20 h
Staphylococcus aureus [16] = assay: Antimicrobial activity against CA-methicillin-resistant Staphylococcus aureus W48 ST217 incubated for 20 hrs by microdilution method; settings: W48 ST217, 20 h
Erythrocyte = assay: Hemolytic activity against human erythrocytes at 0.1 to 10 ug/ml incubated for 45 mins; type: ADME, cell-based; settings: 0.75 h
Procedure, shortened: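 Hemolysis was tested on human blood cells with compound at 0.1, 1 and 10 µg/mL, judged against a nonhemolytic cut-off value.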

[17] = Apparent permeability across apical to basolateral side in human Caco2 cells by LC-MS/MS analysis; type: ADME, cell-based; settings: Caco-2
Staphylococcus aureus [18] = assay: microbe, parasite or virus in culture; settings: ATCC 25923, 20 h
Staphylococcus aureus [19] = assay: microbe, parasite or virus in culture; settings: ATCC 29213, 20 h
[20] = microbe, parasite or virus in culture; settings: Enterobacter cloacae, ATCC 13047, 20 h
[21] = Cytotoxicity against human A549 cells assessed as reduction in cell viability after 48 to 72 hrs by MTT assay; type: cell-based
[22] = Cytotoxicity against human HaCaT cells assessed as reduction in cell viability after 48 to 72 hrs by MTT assay; type: cell-based
[23] = Therapeutic index, ratio of CC50 for human A549 cells to 1/2 times MIC for Staphylococcus aureus ATCC 25923; type: toxicity; settings: read-out: TI
[24] = Therapeutic index, ratio of CC50 for human HaCaT cells to 1/2 times MIC for Staphylococcus aureus ATCC 25923; type: toxicity; settings: read-out: TI
[25] = ATCC 19606 = CIP 70.34 = JCM 6841, 20 h

GENTAMICIN gave an MIC (Staphylococcus aureus [1]) greater than 256 µg/mL, an MIC (Enterococcus faecium) of 16 µg/mL and an MIC (Streptococcus pneumoniae) of 32 µg/mL. For the same compound, the MIC (Acinetobacter baumannii; ATCC 19606 = CIP 70.34 = JCM 6841) was 32 µg/mL, the MIC (Pseudomonas aeruginosa) was 2 µg/mL and the MIC [2] was 4 µg/mL. It also gave an MIC [3] of 0.125 µg/mL, an MIC [4] of 0.0625 µg/mL and an MIC (Streptococcus pyogenes) of 8 µg/mL. The MIC (Streptococcus agalactiae) was 32 µg/mL, the MIC (Staphylococcus aureus [5]; CN79) was greater than 256 µg/mL and the MIC (Staphylococcus aureus [6]) was greater than 256 µg/mL. The MIC (Staphylococcus aureus [7]) was 16 µg/mL, the MIC (Staphylococcus aureus [8]) was 0.25 µg/mL and the MIC (Staphylococcus aureus [9]) was 0.25 µg/mL. It also gave an MIC (Staphylococcus aureus [10]) of 0.25 µg/mL and an MIC (Staphylococcus aureus [11]) greater than 256 µg/mL.

Compound O=[N+]([O-])c1ccc(O)c(CNc2cccc(Cl)c2)c1 has an MIC (Staphylococcus aureus [1]; ATCC BAA43, 20 h) of 4 µg/mL (≈ 14.4 µM), an inhibition (Bacillus subtilis) of 34.9% and an MIC (Enterococcus faecium; ATCC 19433, 20 h) of 32 µg/mL (≈ 115 µM). The MIC (Streptococcus pneumoniae; ATCC 49619, 20 h) was 8 µg/mL (≈ 28.7 µM), the MIC (Acinetobacter baumannii; [25]) was 128 µg/mL (≈ 459 µM) and the MIC (Pseudomonas aeruginosa; ATCC 27853, 20 h) was greater than 256 µg/mL. It also gave an MIC ([2]; ATCC 25788, 20 h) of 32 µg/mL (≈ 115 µM), an MIC ([3]; ATCC 12228, 20 h) of 8 µg/mL (≈ 28.7 µM) and an MIC [12] of 16 µg/mL (≈ 57.4 µM). The MIC (Streptococcus pyogenes; ATCC 19615, 20 h) was 16 µg/mL (≈ 57.4 µM), the MIC (Streptococcus agalactiae; ATCC 12386, 20 h) was 32 µg/mL (≈ 115 µM) and the MIC (Staphylococcus aureus [5]; CN79, 20 h) was 16 µg/mL (≈ 57.4 µM). The MIC (Staphylococcus aureus [6]; ATCC BAA44, 20 h) was 8 µg/mL (≈ 28.7 µM), the MIC (Staphylococcus aureus [7]; HA W231 ST45, 20 h) was 8 µg/mL (≈ 28.7 µM) and the MIC (Staphylococcus aureus [8]; W47 ST30, 20 h) was 8 µg/mL (≈ 28.7 µM). The MIC (Staphylococcus aureus [13]) was 8 µg/mL (≈ 28.7 µM), the MIC (Staphylococcus aureus [14]) was 8 µg/mL (≈ 28.7 µM) and the MIC (Staphylococcus aureus [15]) was 8 µg/mL (≈ 28.7 µM). For the same compound, the MIC (Staphylococcus aureus [9]; ST22 11B086169, 20 h) was 4 µg/mL (≈ 14.4 µM), the MIC (Staphylococcus aureus [10]; W4 ST338, 20 h) was 8 µg/mL (≈ 28.7 µM) and the MIC (Staphylococcus aureus [16]) was 8 µg/mL (≈ 28.7 µM). The MIC (Staphylococcus aureus [11]; HA W235 ST5, 20 h) was 8 µg/mL (≈ 28.7 µM), the Activity (Erythrocyte) was “Non-Toxic” and the Papp A→B [17] was 14.9 ×10⁻⁶ cm/s. It also gave an MIC (Staphylococcus aureus [18]) of 4 µg/mL (≈ 14.4 µM), an MIC (Staphylococcus aureus [19]) of 4 µg/mL (≈ 14.4 µM) and an MIC [20] of 256 µg/mL (≈ 919 µM).

In the case of CC(C)(C)c1ccc(NCc2cc([N+](=O)[O-])ccc2O)cc1, the MIC (Staphylococcus aureus [1]; ATCC BAA43, 20 h) is reported as 4 µg/mL (≈ 13.3 µM), the inhibition (Bacillus subtilis) is reported as 10.8% and the MIC (Enterococcus faecium; ATCC 19433, 20 h) is reported as greater than 256 µg/mL. For the same compound, the MIC (Streptococcus pneumoniae; ATCC 49619, 20 h) was 4 to 8 µg/mL (≈ 13.3 to 26.6 µM), the MIC (Acinetobacter baumannii; [25]) was greater than 256 µg/mL and the MIC (Pseudomonas aeruginosa; ATCC 27853, 20 h) was greater than 256 µg/mL. It also gave an MIC ([2]; ATCC 25788, 20 h) of 32 µg/mL (≈ 107 µM), an MIC ([3]; ATCC 12228, 20 h) of 4 µg/mL (≈ 13.3 µM) and an MIC [12] of 8 µg/mL (≈ 26.6 µM). For the same compound, the MIC (Streptococcus pyogenes; ATCC 19615, 20 h) was 16 µg/mL (≈ 53.3 µM), the MIC (Streptococcus agalactiae; ATCC 12386, 20 h) was 16 µg/mL (≈ 53.3 µM) and the MIC (Staphylococcus aureus [5]; CN79, 20 h) was 4 µg/mL (≈ 13.3 µM). For the same compound, the MIC (Staphylococcus aureus [6]; ATCC BAA44, 20 h) was 4 µg/mL (≈ 13.3 µM), the MIC (Staphylococcus aureus [7]; HA W231 ST45, 20 h) was 4 µg/mL (≈ 13.3 µM) and the MIC (Staphylococcus aureus [8]; W47 ST30, 20 h) was 4 µg/mL (≈ 13.3 µM). For the same compound, the MIC (Staphylococcus aureus [13]) was 4 µg/mL (≈ 13.3 µM), the MIC (Staphylococcus aureus [14]) was 4 µg/mL (≈ 13.3 µM) and the MIC (Staphylococcus aureus [15]) was 4 µg/mL (≈ 13.3 µM). It also gave an MIC (Staphylococcus aureus [9]; ST22 11B086169, 20 h) of 4 µg/mL (≈ 13.3 µM), an MIC (Staphylococcus aureus [10]; W4 ST338, 20 h) of 4 µg/mL (≈ 13.3 µM) and an MIC (Staphylococcus aureus [16]) of 8 µg/mL (≈ 26.6 µM). For the same compound, the MIC (Staphylococcus aureus [11]; HA W235 ST5, 20 h) was 4 µg/mL (≈ 13.3 µM), the CC50 [21] was 37.2 µM and the CC50 [22] was 38.9 µM. The selectivity ratio [23] was 11, the selectivity ratio [24] was 12 and the MIC (Staphylococcus aureus [18]) was 2 µg/mL (≈ 6.66 µM). For the same compound, the MIC (Staphylococcus aureus [19]) was 4 µg/mL (≈ 13.3 µM) and the MIC [20] was greater than 256 µg/mL.
